Data: article PMC3496166 (Scientific Reports, 2012)
Like-named read-outs stand apart in the source and are kept apart here.

B1: SRL RNA wt (27 nt) (structured_RNA)
RNA: GGGCUCCUAGUACGAGAGGACCGGAGU

What was measured:
EF-G [1] = target: EF-G (Escherichia coli, UniProt P0A6M8); test: isothermal titration calorimetry; format: binding
In short: (§1)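 Assay used 6His-tagged E. coli protein, purified with an added Ni-NTA step. ITC ran at 5 or 25°C in pH 7.5 phosphate buffer (5 mM K2HPO4, 95 mM KCl, 5 mM MgCl2, 1 mM DTT, 10% glycerol). G nucleotide or 27-nt SRL RNA (50–500 μM in syringe) was titrated into protein (5–40 μM in cell), some runs with 500 μM nucleotide or 200 μM SRL added. Dilution heat subtracted; one-site nonlinear fit.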

IF2 [2] = target: IF2 (Escherichia coli, UniProt P0A705); test: isothermal titration calorimetry; format: binding
In short: as §1

IF2 [3] = target: T1, IF2 (E. coli, UniProt P0A705 1-890); test: ITC
EF-G [4] = target: T2, EF-G (E. coli, UniProt P0A6M8 1-704); test: ITC
EF-G [5] = target: T2, EF-G; test: ITC; remark: listed apart in the source
IF2 [6] = target: T1, IF2; test: ITC; remark: listed apart in the source
EF-G [7] = target: T2, EF-G; test: ITC; remark: listed apart in the source

T2 sequence (P0A6M8 whole entry): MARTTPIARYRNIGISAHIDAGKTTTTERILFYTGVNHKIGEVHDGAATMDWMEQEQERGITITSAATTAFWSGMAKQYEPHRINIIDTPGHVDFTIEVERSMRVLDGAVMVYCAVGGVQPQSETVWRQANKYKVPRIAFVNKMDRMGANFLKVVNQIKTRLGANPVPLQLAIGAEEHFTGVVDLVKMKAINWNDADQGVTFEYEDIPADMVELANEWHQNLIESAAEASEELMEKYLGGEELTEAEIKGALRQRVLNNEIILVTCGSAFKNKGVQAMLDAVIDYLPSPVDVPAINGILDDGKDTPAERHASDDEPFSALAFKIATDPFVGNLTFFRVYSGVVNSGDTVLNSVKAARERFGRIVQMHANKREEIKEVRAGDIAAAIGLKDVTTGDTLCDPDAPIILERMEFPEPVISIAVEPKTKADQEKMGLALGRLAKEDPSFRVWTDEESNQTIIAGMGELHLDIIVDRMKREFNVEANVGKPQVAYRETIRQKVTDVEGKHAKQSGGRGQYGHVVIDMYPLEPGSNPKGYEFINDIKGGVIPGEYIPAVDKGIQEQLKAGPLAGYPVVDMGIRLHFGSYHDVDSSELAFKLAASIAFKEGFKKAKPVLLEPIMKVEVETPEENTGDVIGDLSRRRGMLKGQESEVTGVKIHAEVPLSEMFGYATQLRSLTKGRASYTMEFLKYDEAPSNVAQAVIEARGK
T1 sequence (P0A705 whole entry): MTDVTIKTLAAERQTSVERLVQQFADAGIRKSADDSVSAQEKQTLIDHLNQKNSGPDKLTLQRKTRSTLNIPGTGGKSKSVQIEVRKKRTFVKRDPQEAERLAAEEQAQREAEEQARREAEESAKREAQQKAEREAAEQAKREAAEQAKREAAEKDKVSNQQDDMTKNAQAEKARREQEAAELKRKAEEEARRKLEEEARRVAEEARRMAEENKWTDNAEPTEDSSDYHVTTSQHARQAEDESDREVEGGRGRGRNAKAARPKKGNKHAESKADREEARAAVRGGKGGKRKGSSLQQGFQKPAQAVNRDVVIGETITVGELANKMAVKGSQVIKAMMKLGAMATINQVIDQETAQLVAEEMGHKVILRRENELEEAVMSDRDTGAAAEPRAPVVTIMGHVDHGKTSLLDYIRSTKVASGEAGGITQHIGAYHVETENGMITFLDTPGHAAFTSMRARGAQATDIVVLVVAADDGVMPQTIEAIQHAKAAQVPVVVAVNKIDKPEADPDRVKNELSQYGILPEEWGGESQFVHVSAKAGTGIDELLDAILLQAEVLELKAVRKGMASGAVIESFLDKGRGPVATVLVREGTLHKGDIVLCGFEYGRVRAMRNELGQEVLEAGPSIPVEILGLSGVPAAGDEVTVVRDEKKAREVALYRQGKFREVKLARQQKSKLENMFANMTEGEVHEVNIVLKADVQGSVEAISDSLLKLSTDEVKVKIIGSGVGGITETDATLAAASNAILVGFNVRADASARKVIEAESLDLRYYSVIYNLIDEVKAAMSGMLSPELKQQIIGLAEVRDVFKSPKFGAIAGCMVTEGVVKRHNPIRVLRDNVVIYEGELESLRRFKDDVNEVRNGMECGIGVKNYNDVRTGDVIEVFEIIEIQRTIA
IF2 (Escherichia coli, UniProt P0A705), sequence (P0A705 whole entry): as above
EF-G (Escherichia coli, UniProt P0A6M8), sequence (P0A6M8 2-704): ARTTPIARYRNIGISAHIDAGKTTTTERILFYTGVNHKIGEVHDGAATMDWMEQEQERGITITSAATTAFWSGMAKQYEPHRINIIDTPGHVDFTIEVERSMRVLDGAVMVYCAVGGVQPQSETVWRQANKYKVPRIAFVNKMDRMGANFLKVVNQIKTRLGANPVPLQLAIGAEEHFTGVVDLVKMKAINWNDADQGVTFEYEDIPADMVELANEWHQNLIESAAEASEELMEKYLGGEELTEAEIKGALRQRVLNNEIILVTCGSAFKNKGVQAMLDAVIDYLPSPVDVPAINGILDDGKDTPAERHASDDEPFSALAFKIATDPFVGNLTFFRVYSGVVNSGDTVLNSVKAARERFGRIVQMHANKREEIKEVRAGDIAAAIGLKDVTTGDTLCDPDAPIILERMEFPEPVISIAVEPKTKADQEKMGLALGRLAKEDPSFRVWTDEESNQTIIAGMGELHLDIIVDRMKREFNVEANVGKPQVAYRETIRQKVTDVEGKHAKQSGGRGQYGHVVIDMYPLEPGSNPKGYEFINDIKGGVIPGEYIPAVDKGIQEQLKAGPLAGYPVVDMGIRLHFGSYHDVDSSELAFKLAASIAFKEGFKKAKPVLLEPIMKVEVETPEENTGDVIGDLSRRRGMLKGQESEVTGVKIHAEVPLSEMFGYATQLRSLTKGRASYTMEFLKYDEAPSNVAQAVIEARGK

Row | Molecule | Kd (EF-G [1]) | Kd (IF2 [2]) | Kd (IF2 [3]) | Kd (EF-G [4]) | Kd (EF-G [5]) | Kd (IF2 [6]) | Kd (EF-G [7])
1 | Nc1nc2c(ncn2[C@@H]2O[C@H](COP(=O)(O)OP(=O)(O)O)[C@@H](O)[C@H]2O)c(=O)[nH]1 [GDP] | 1.8 µM | 1.6 µM | – | – | – | – | –
2 | Nc1nc2c(ncn2[C@@H]2O[C@H](COP(=O)(O)OP(=O)(O)OP(=O)(O)O)[C@@H](O)[C@H]2O)c(=O)[nH]1 [GTP] | 2.7 µM | 6.7 µM | – | – | – | – | –
3 | B1 | – | – | 1 µM | 3.7 µM | 5.9 µM | 0.67 µM | 4.2 µM
